Broadly, the Ki is the dissociation constant of the complex between target and ligand, obtained from inhibition or displacement. As a reminder, the EC50 is the midpoint of the concentration-response curve. The pA2 is a measure of antagonist potency on a negative log scale.

The structures appear in SMILES notation. Calls of active or inactive are those of the source. The calls are words filed in the database; no cut-off is given here.

Experiment [1] deals with T1, Cannabinoid receptor 1 (Homo sapiens, UniProt P21554). The experiment is described as follows: Displacement of [3H]CP-55940 from human recombinant CB1 receptor expressed in CHO cells. It counts as cell-based.
Experiment [2] deals with T1, Cannabinoid receptor 1. Nature of the experiment: Agonist activity at human recombinant CB1 receptor expressed in CHO cells assessed as effect on CP-55940 induced PLA2 activation by [3H]arachidonic acid release assay. To be noted: for Kb: read-out: pA2 (converted). It counts as functional, cell-based.
Experiment [3] addresses T2, Cannabinoid receptor 2 (Homo sapiens, UniProt P34972). The experiment is described as follows: Displacement of [3H]CP-55940 from human recombinant CB2 receptor expressed in CHO cells. Format: cell-based. For orientation: In a radioligand displacement assay an active substance lowers the binding of a labelled ligand.
Experiment [4] concerns the target T2, Cannabinoid receptor 2. Nature of the experiment: Inverse agonist activity at human recombinant CB2 receptor expressed in CHOK1 cells assessed as effect on forskolin-stimulated adenylate cyclase activity by cAMP accumulation assay. It counts as functional, cell-based, CHO-K1. The essentials:
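CHO-K1 cells expressing human CB2, grown in serum-supplemented medium with glutamine, Hygromycin B and G418 at 37 °C, 5% CO2. Confluent cells loaded with [3H]adenine for 2 h, then 20 min in PBS with 1 mM IBMX and 3×10^-7 M forskolin ± compound (10^-10–10^-6 M). Stopped with TCA; [3H]cAMP/[3H]ATP separated on Dowex/alumina, scintillation counted, basal subtracted; […], two independent experiments in triplicate.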
Background: Changes in cAMP serve as a functional read-out for many G protein-coupled receptors.

For a further experiment, the system named is Rattus norvegicus. Nature of the experiment: Neuroprotective activity in Lewis rat assessed as reduction of experimental autoallergic encephalomyelitis-induced motor deficits at 20 mg/kg, po qd for 11 days. It counts as functional, organism-based. The arrangement: dose 20 mg/kg. The essentials: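 Male Lewis rats, 175–225 g, inoculated day 0 by subcutaneous hind-paw injection, under isoflurane, of a saline emulsion of complete Freund adjuvant, M. tuberculosis H37RA and guinea pig myelin basic protein. Oral dosing once daily from day one. Motor dysfunction scored daily on a 0–10 scale, with body weights; paralysis intensity analysed as AUC and average score.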

T1 sequence (P21554 whole entry): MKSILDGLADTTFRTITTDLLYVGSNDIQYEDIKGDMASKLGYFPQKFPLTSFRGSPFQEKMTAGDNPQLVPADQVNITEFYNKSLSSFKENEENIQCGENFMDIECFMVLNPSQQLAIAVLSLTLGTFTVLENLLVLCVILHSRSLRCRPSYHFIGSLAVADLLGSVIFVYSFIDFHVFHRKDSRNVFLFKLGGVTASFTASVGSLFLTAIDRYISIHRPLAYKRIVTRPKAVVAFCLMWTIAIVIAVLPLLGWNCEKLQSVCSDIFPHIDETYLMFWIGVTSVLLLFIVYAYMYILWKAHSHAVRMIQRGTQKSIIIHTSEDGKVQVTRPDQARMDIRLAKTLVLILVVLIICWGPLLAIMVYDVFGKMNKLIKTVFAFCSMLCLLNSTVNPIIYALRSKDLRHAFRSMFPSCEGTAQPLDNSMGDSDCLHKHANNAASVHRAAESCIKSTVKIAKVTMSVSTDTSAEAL
T2 sequence (P34972 whole entry): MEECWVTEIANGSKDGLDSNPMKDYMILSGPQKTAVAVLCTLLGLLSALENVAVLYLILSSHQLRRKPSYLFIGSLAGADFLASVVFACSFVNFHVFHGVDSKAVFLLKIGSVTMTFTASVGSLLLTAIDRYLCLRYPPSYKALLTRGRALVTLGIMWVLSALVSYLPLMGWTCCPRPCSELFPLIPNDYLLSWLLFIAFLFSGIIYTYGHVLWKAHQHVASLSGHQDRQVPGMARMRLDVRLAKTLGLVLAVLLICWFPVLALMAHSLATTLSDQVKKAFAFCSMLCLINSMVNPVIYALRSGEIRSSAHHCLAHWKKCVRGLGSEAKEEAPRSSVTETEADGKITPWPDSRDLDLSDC

With `CCCCCC1=NN(C(=O)NC[C@@H]2CC[C@H]3C[C@@H]2C3(C)C)CC1c1ccccc1` (stereo partly specified), the results for the Ki at Cannabinoid receptor 1 [1] and at Cannabinoid receptor 2 [3] were 15.6 nM and 13.3 nM, respectively. Besides, at Cannabinoid receptor 1 [2], the EC50 was 2000 nM.

For `CCCCCC1=NN(C(=O)NC2C3CC4CC(C3)CC2C4)CC1c1ccccc1` (stereo unspecified), the inhibition constant (Ki) amounted to 6.4 nM at Cannabinoid receptor 1 [1] and 6.3 nM at Cannabinoid receptor 2 [3]. Further, on Cannabinoid receptor 1 [2], the EC50 was 25.1 nM.

On to `CCCCCC1=NN(C(=O)NC23CC4CC(CC(C4)C2)C3)CC1c1ccccc1` (stereo unspecified), for which the results for the Ki at Cannabinoid receptor 1 [1] and at Cannabinoid receptor 2 [3] were 68 nM and 14.9 nM, respectively. Besides, on Cannabinoid receptor 1 [2], the EC50 was 398 nM.

As for `CCCCCN1N=C(C(=O)N[C@H]2C[C@H]3CC[C@]2(C)C3(C)C)CC1c1ccccc1F` (stereo partly specified), the Ki at Cannabinoid receptor 1 [1] was 6.1 nM. Besides, at Cannabinoid receptor 1 [2], the EC50 is 3.98 nM and the Kb was 7.94 nM. The Ki at Cannabinoid receptor 2 [3] worked out at 9.1 nM.

`CCCCC1=NN(C(=O)NC(C)(C)c2ccccc2)CC1c1ccsc1` (stereo unspecified): the Ki stood at 19.3 nM at Cannabinoid receptor 1 [1] and 62 nM at Cannabinoid receptor 2 [3]. In addition, on Cannabinoid receptor 1 [2], the EC50 is 39.8 nM.

`CCCCCN1N=C(C(=O)NC2C3CC4CC(C3)CC2C4)CC1c1ccccc1` (stereo unspecified): the Ki is 9.2 nM on Cannabinoid receptor 1 [1] and 7.1 nM at Cannabinoid receptor 2 [3]. For the same compound, on Cannabinoid receptor 1 [2], the Kb was 7.94 nM.

Turning to `CCCCCN1N=C(C(=O)N[C@H]2C[C@H]3CC[C@]2(C)C3(C)C)CC1c1ccccc1` (stereo partly specified), on Cannabinoid receptor 1 [1], the inhibition constant (Ki) was 4.7 nM. Moreover, on Cannabinoid receptor 1 [2], the EC50 was 5.01 nM and the Kb was 7.94 nM. In addition, the Ki at Cannabinoid receptor 2 [3] came out at 20.1 nM.

As for `CCCCCC1=NN(C(=O)NCC2CCCCC2)CC1c1ccccc1` (stereo unspecified), the Ki on Cannabinoid receptor 1 [1] is 15.3 nM; on Cannabinoid receptor 2 [3], 53 nM.

`CCCCCCC(C)(C)c1cc(O)c2c(c1)OC(C)(C)[C@@H]1CCC(=O)C[C@@H]21` [NABILONE]: the Ki at Cannabinoid receptor 1 [1] came out at 5.1 nM; at Cannabinoid receptor 2 [3] it was 17.6 nM. Also, the EC50 at Cannabinoid receptor 1 [2] was 3.98 nM.

Consider `CCCCC1=NN(C(=O)NC(C)(C)c2ccccc2)CC1c1ccccc1` (stereo unspecified), for which the Ki on Cannabinoid receptor 1 [1] amounted to 14.2 nM; at Cannabinoid receptor 2 [3], 35.6 nM. Further, the concentration for a half-maximal effect (EC50) at Cannabinoid receptor 1 [2] is 3.98 nM.

With `CCCCCC1=NN(C(=O)NC2CCCCCCC2)CC1c1ccccc1` (stereo unspecified), the Ki amounted to 11.9 nM at Cannabinoid receptor 1 [1] and 26.6 nM on Cannabinoid receptor 2 [3].

As for `CCCCC1=NN(C(=O)NC(C)(C)c2ccccc2)C(C)(C)C1c1ccccc1` (stereo unspecified), the results for the inhibition constant (Ki) at Cannabinoid receptor 1 [1] and at Cannabinoid receptor 2 [3] were 9 nM and 11.9 nM, respectively.

In the case of `CCCCC1=NN(C(=O)N[C@H]2C[C@H]3CC[C@]2(C)C3(C)C)C(C)(C)C1c1ccccc1` (stereo partly specified), the Ki on Cannabinoid receptor 1 [1] came to 16.1 nM; at Cannabinoid receptor 2 [3], 3.4 nM.

With `CCCCCC1=NN(C(=O)NCC23CC4CC(CC(C4)C2)C3)CC1c1ccccc1` (stereo unspecified), the Ki at Cannabinoid receptor 1 [1] was found to be 16.1 nM.

On to `CCCCCC1=NN(C(=O)Nc2cccc3ccccc23)CC1c1ccccc1` (stereo unspecified), for which the figures for the Ki at Cannabinoid receptor 1 [1] and at Cannabinoid receptor 2 [3] were 7.4 nM and 36.6 nM, respectively. Also, the 50% effective concentration (EC50) at Cannabinoid receptor 1 [2] was 1580 nM.

With `CCCCCC1=NN(C(=O)NC2CCCc3ccccc32)CC1c1ccccc1` (stereo unspecified), the values for the inhibition constant Ki at Cannabinoid receptor 1 [1] and on Cannabinoid receptor 2 [3] were 33.1 nM and 22.5 nM, respectively.

On to `CCCCCC1=NN(C(=O)Nc2ccccc2C(F)(F)F)CC1c1ccccc1` (stereo unspecified), for which the values for the Ki at Cannabinoid receptor 1 [1] and at Cannabinoid receptor 2 [3] were 70 nM and 15 nM, respectively.

As to `CCCCCC1=NN(C(=O)NC2CCCCCC2)CC1c1ccccc1` (stereo unspecified), the Ki on Cannabinoid receptor 1 [1] was 15.3 nM; on Cannabinoid receptor 2 [3], 19.8 nM.

On to `CCCCCC1=NN(C(=O)NC(C)(C)c2ccccc2)CC1c1ccccc1` (stereo unspecified), for which the values for the Ki at Cannabinoid receptor 1 [1] and at Cannabinoid receptor 2 [3] were 3.26 nM and 17.6 nM, respectively. The EC50 on Cannabinoid receptor 1 [2] is 3.98 nM.

Turning to `CCCCC1=NN(C(=O)NC(C)(C)c2ccc(F)cc2)CC1c1cccc(F)c1` (stereo unspecified), the Ki at Cannabinoid receptor 1 [1] amounted to 44.9 nM; at Cannabinoid receptor 2 [3], 74 nM. On Cannabinoid receptor 1 [2], the half-maximal effective concentration (EC50) is 100 nM.

With `CCCCCC1=NN(C(=O)NC2CCCCC2)CC1c1ccccc1` (stereo unspecified), the Ki came out at 52 nM on Cannabinoid receptor 1 [1] and 79 nM at Cannabinoid receptor 2 [3].

Consider `CCCCCC1=NN(C(=O)NCc2ccccc2)CC1c1ccccc1` (stereo unspecified), for which the Ki at Cannabinoid receptor 1 [1] came to 51 nM; on Cannabinoid receptor 2 [3], 260 nM. Further, the EC50 on Cannabinoid receptor 1 [2] is 398 nM.

As for `CCCCCC1=NN(C(=O)c2cccc3ccccc23)CC1c1ccccc1` (stereo unspecified), the inhibitory constant (Ki) was 164 nM at Cannabinoid receptor 1 [1] and 103 nM at Cannabinoid receptor 2 [3]. For the same compound, on Cannabinoid receptor 1 [2], the EC50 was 31.6 nM.

Take `CCCCCC1=NN(C(=O)NC2C[C@H]3CCC2(C)C3(C)C)CC1c1ccccc1` (single isomer, unassigned): the Ki was 8.3 nM on Cannabinoid receptor 1 [1] and 5.3 nM at Cannabinoid receptor 2 [3]. Besides, the EC50 on Cannabinoid receptor 1 [2] is 3.98 nM; on Cannabinoid receptor 2 [4], 3.16 nM. The pA2 on Cannabinoid receptor 1 [2] (cho) worked out at 8.1. The result in the experiment with Rattus norvegicus was Active.

Consider `CCCCCN1N=C(C(=O)NC(C)(C)c2ccc(F)cc2)CC1c1ccccc1` (stereo unspecified), for which the Ki on Cannabinoid receptor 1 [1] is 118 nM. For the same compound, at Cannabinoid receptor 1 [2], the EC50 was 3.98 nM and the Kb was 7.94 nM. Further, the Ki on Cannabinoid receptor 2 [3] is 121 nM.

Turning to `CCCCCC1=NN(C(=O)N[C@H]2C[C@H]3CC[C@]2(C)C3(C)C)CC1c1ccccc1` (stereo in doubt; 9), on Cannabinoid receptor 1 [1], the Ki came to 28.5 nM. For the same compound, at Cannabinoid receptor 1 [2], the EC50 was 0.631 nM and the Kb was 7.94 nM. Moreover, the inhibition constant (Ki) on Cannabinoid receptor 2 [3] is 7.4 nM.

Turning to `CCCCC1=NN(C(=O)NC(C)(C)c2ccc(F)cc2)CC1c1ccccc1F` (stereo unspecified), the Ki on Cannabinoid receptor 1 [1] came to 32 nM; on Cannabinoid receptor 2 [3], 89 nM. In addition, the EC50 on Cannabinoid receptor 1 [2] was 126 nM.

`CCCCCC1=NN(C(=O)N[C@H]2CC3CC[C@]2(C)C3(C)C)CC1c1ccccc1` (single isomer, unassigned): the Ki on Cannabinoid receptor 1 [1] is 46.8 nM; at Cannabinoid receptor 2 [3] it was 36 nM. Further, at Cannabinoid receptor 1 [2], the EC50 was 158 nM.

Source of the values: ChEMBL document CHEMBL1221318, “Two distinct classes of novel pyrazolinecarboxamides as potent cannabinoid CB1 receptor agonists” (Bioorg Med Chem Lett, 2010).
